Experimental findings from ChEMBL document CHEMBL1125838, “Conformational restriction of the phenylalanine residue in a cyclic opioid peptide analogue: effects on receptor selectivity and stereospecificity” (J Med Chem, 1991) are described below.

The species named for test [1] is Mus musculus. Briefly: Compound was tested in vitro for inhibition of electrically evoked contractions of the mouse vas deferens. Type of test: functional. A digest of the protocol:
(§1)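 Electrically stimulated guinea pig ileum or mouse vas deferens preparations; inhibition of evoked contractions measured. Each preparation also gave a log dose-response curve for the [Leu5]enkephalin standard, and test IC50 values were normalized against it. Naloxone Ki came from the ratio of IC50 values with and without a fixed naloxone concentration.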

For test [2], the species on record is Cavia porcellus. The test is described as follows: Relative potency towards guinea pig ileum relative to [Leu5]-enkephalin. It counts as functional. Summed up: (§2)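 The [Leu5]enkephalin standard's log dose-response curve was run on each individual ileum or vas deferens preparation. Test IC50 values for inhibition of electrically evoked contractions were normalized to it, giving potency relative to [Leu5]enkephalin.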

Test [3] has as its target Mu-type opioid receptor (Rattus norvegicus, UniProt P33535). Briefly: Displacement of [3H]DAGO from rat brain membrane opioid receptor mu.
In test [4] the target is Delta-type opioid receptor (Rattus norvegicus, UniProt P33533). The test is described as follows: Displacement of [3H]DSLET from rat brain membrane opioid receptor delta. A digest of the protocol: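 Rat brain membranes incubated with 0.78 nM [3H]DSLET at 0 °C for 2 h. IC50 taken from log dose-displacement curves.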
A general note: Displacement assays read how much labelled ligand stays bound in the presence of the test substance.

For test [5], the species on record is Cavia porcellus. Briefly: Compound was tested in vitro for inhibition of electrically evoked contractions of the guinea pig ileum. It counts as functional. A digest of the protocol:
as §1

Test [6] is filed under the species Mus musculus. The test is described as follows: Relative potency towards mouse vas deferens relative to [Leu5]-enkephalin. Type of test: functional. Summed up:
as §2

The term IC50 denotes the point on the concentration scale where inhibition reaches its midpoint. As a reminder, the Ki is a measure of affinity in units of concentration, obtained from inhibition or displacement. Read a high Ki as lower affinity.

Mu-type opioid receptor, sequence (P33535 whole entry): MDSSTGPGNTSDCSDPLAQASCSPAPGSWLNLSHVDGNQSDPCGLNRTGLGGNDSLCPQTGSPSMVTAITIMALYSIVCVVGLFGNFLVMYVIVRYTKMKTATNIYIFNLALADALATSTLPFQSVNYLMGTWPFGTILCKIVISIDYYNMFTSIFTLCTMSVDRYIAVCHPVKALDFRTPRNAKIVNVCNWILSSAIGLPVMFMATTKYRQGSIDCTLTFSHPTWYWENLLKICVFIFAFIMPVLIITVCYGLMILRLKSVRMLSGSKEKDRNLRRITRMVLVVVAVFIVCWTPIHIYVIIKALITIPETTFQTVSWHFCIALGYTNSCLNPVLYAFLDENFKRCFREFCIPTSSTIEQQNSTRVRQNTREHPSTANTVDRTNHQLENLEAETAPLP
Delta-type opioid receptor, sequence (P33533 whole entry): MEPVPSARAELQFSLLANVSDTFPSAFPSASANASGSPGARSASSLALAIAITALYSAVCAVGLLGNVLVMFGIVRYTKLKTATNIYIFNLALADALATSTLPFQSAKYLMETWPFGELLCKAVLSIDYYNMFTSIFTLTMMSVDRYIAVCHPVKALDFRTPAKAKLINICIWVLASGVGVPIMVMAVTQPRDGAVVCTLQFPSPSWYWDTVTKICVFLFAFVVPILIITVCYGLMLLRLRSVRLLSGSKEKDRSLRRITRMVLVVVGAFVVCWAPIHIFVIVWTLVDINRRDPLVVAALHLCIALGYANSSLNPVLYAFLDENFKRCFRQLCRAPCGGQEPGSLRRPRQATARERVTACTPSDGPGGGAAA

As for `NC(=O)[C@@H]1CCC(=O)NCCC[C@@H](NC(=O)[C@@H](N)Cc2ccc(O)cc2)C(=O)N[C@@H](Cc2ccccc2)C(=O)N1`, the IC50 came to 1.11 nM in test [1] and 1.17 nM in test [5]. The Relative potency in test [2] is on record as 210; in test [6] it was 10.3. Moreover, the inhibition constant (Ki) was 0.981 nM in test [3] and 3.21 nM in test [4].
Take `C[C@]1(Cc2ccccc2)NC(=O)[C@H](NC(=O)[C@@H](N)Cc2ccc(O)cc2)CCCNC(=O)CC[C@@H](C(N)=O)NC1=O`: the results for the IC50 in test [1] and in test [5] were 5.51 nM and 3.31 nM, respectively. In addition, the Relative potency is 74.3 in test [2] and 2.07 in test [6]. Further, the inhibitory constant (Ki) in test [3] was found to be 7.17 nM; in test [4], 54.6 nM.
As for `NC(=O)[C@@H]1CCC(=O)NCCC[C@@H](NC(=O)[C@@H](N)Cc2ccc(O)cc2)C(=O)N[C@@]2(CCc3ccccc3C2)C(=O)N1` (single isomer, unassigned), the IC50 in test [1] was found to be 3070 nM; in test [5], 285 nM. For the same compound, the Relative potency in test [2] came to 0.863; in test [6], 0.00371. In addition, the values for the inhibition constant (Ki) in test [3] and in test [4] were 26.3 nM and 3510 nM, respectively.
As to `NC(=O)[C@@H]1CCC(=O)NCCC[C@@H](NC(=O)[C@@H](N)Cc2ccc(O)cc2)C(=O)NC2(Cc3ccccc3C2)C(=O)N1` [listing 1 of 2 here], the Relative potency in test [2] is recorded as 34.1; in test [6] it was 0.312.
In the case of `Cc1ccccc1C[C@@H]1NC(=O)[C@H](NC(=O)[C@@H](N)Cc2ccc(O)cc2)CCCNC(=O)CC[C@@H](C(N)=O)NC1=O`, the IC50 in test [1] came to 1.11 nM; in test [5], 0.543 nM. The Relative potency in test [2] turned out to be 453; in test [6] it was 10.3. In addition, the Ki in test [3] turned out to be 1.92 nM; in test [4], 9.22 nM.
For the compound `NC(=O)[C@@H]1CCC(=O)NCCC[C@@H](NC(=O)[C@@H](N)Cc2ccc(O)cc2)C(=O)NC2(Cc3ccccc3C2)C(=O)N1` [listing 2 of 2 here], the IC50 in test [1] worked out at 36.5 nM; in test [5], 7.21 nM. In addition, the Ki amounted to 4.21 nM in test [3] and 209 nM in test [4].
As to `CN1C(=O)[C@H](NC(=O)[C@@H](N)Cc2ccc(O)cc2)CCCNC(=O)CC[C@@H](C(N)=O)NC(=O)[C@@H]1Cc1ccccc1`, the IC50 was found to be 2070 nM in test [1] and 707 nM in test [5]. Besides, the Relative potency is on record as 0.348 in test [2] and 0.00551 in test [6]. Further, the Ki amounted to 1000 nM in test [3] and 12800 nM in test [4].
Regarding `NC(=O)[C@@H]1CCC(=O)NCCC[C@@H](NC(=O)[C@@H](N)Cc2ccc(O)cc2)C(=O)N[C@]2(CCc3ccccc3C2)C(=O)N1` (single isomer, unassigned), the IC50 in test [1] came out at 254 nM; in test [5] it was 31.6 nM. In addition, the Relative potency in test [2] is reported as 7.78; in test [6] it was 0.0449. Also, the Ki amounted to 8.26 nM in test [3] and 1570 nM in test [4].
For the compound `NC(=O)[C@@H]1CCC(=O)NCCC[C@@H](NC(=O)[C@@H](N)Cc2ccc(O)cc2)C(=O)N[C@@H](CCc2ccccc2)C(=O)N1`, the IC50 was 34.3 nM in test [1] and 5.82 nM in test [5]. For the same compound, the Relative potency is on record as 42.3 in test [2] and 0.332 in test [6]. The same compound yielded a Ki in test [4] of 15.4 nM.
As to `NC(=O)[C@@H]1CCC(=O)NCCC[C@@H](NC(=O)[C@@H](N)Cc2ccc(O)cc2)C(=O)N2Cc3ccccc3C[C@H]2C(=O)N1`, the results for the IC50 in test [1] and in test [5] were 7310 nM and 3060 nM, respectively. The Relative potency is 0.0803 in test [2] and 0.00156 in test [6]. The Ki is 2410 nM in test [3] and 50100 nM in test [4].
In the case of `NC(=O)[C@@H]1CCC(=O)NCCC[C@@H](NC(=O)[C@@H](N)Cc2ccc(O)cc2)C(=O)N[C@H](CCc2ccccc2)C(=O)N1`, the IC50 in test [1] worked out at 4160 nM; in test [5] it was 728 nM. Besides, the Relative potency in test [2] is given as 0.338; in test [6], 0.00274. Besides, the inhibitory constant (Ki) is 258 nM in test [3] and 2600 nM in test [4].
Take `NC(=O)[C@@H]1CCC(=O)NCCC[C@@H](NC(=O)[C@@H](N)Cc2ccc(O)cc2)C(=O)N[C@H](Cc2ccccc2)C(=O)N1`: the Relative potency in test [1] stood at 3860 nM; in test [2] it was 0.28; in test [6], 0.00295. Also, in test [4], the Ki turned out to be 14000 nM.
In the case of `NC(=O)[C@@H]1CCC(=O)NCCC[C@@H](NC(=O)[C@@H](N)Cc2ccc(O)cc2)C(=O)N[C@@H](Cc2ccc3ccccc3c2)C(=O)N1`, the values for the IC50 in test [1] and in test [5] were 10.9 nM and 4.07 nM, respectively. In addition, the Relative potency is recorded as 60.5 in test [2] and 1.05 in test [6]. Also, the Ki in test [3] is 2.56 nM; in test [4] it was 50.7 nM.
